# In ChEMBL document CHEMBL2150894, “Synthesis and anti-staphylococcal activity of new 4-diazopyrazole derivatives” (2012):
# Activity calls are given as the source filed them. The calls are words filed in the database; no cut-off is given here.
# Tests used:
# Type in all cases: functional
# Staphylococcus aureus [1] = experiment: Antibacterial activity against Staphylococcus aureus isolate 723 obtained from veterinary sample after 24 hrs by broth microdilution method; details: isolate 723, 24 h
# Procedure, shortened: (§1)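 Broth microdilution in Mueller Hinton broth with twofold serial dilutions spanning 50 to 0.001. Each well received inoculum from a 24 h culture containing about 10⁶ cfu mL⁻¹, then incubated at 37 °C for 24 h. MIC was the lowest concentration whose OD570 matched the broth-only negative control. Veterinary isolates came from milk and food samples (IZS Sicily collection).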
# Staphylococcus aureus [2] = experiment: Antibacterial activity against Staphylococcus aureus isolate 722 obtained from veterinary sample after 24 hrs by broth microdilution method; details: isolate 722, 24 h; procedure, shortened: as §1
# Staphylococcus aureus [3] = experiment: Antibacterial activity against Staphylococcus aureus isolate 357 obtained from veterinary sample after 24 hrs by broth microdilution method; details: isolate 357, 24 h; procedure, shortened: as §1
# Staphylococcus aureus [4] = experiment: Antibacterial activity against Staphylococcus aureus isolate 100 obtained from veterinary sample after 24 hrs by broth microdilution method; details: isolate 100, 24 h; procedure, shortened: as §1
# Staphylococcus aureus [5] = experiment: Antibacterial activity against Staphylococcus aureus ATCC 29213 after 24 hrs by broth microdilution method; details: ATCC 29213, 24 h; procedure, shortened: as §1
# Staphylococcus aureus [6] = experiment: Antibacterial activity against Staphylococcus aureus ATCC 25923 after 24 hrs by broth microdilution method; details: ATCC 25923, 24 h; procedure, shortened: as §1
# Staphylococcus aureus [7] = experiment: Antibacterial activity against Staphylococcus aureus ATCC 29213 by NCCLS method
# Staphylococcus aureus [8] = experiment: Antibacterial activity against Staphylococcus aureus isolate 712 obtained from veterinary sample after 24 hrs by broth microdilution method; details: isolate 712, 24 h; procedure, shortened: as §1
# Staphylococcus aureus [9] = experiment: Antibacterial activity against Staphylococcus aureus ATCC 6538 after 24 hrs by broth microdilution method; details: ATCC 6538, 24 h; procedure, shortened: as §1
# Staphylococcus aureus [10] = experiment: Antibacterial activity against Staphylococcus aureus isolate 708 obtained from veterinary sample after 24 hrs by broth microdilution method; details: isolate 708, 24 h; procedure, shortened: as §1
# [11] = test system: Staphylococcus epidermidis; experiment: Antibacterial activity against Staphylococcus epidermidis RP62A assessed as inhibition of biofilm formation at 25 ug/mL
# Staphylococcus aureus [12] = experiment: Antibacterial activity against methicillin-resistant Staphylococcus aureus clinical isolate
# [13] = test system: Staphylococcus epidermidis; experiment: Antibacterial activity against Staphylococcus epidermidis RP62A
# Staphylococcus aureus [14] = experiment: Antibacterial activity against methicillin-resistant Staphylococcus aureus ATCC 43866
# Staphylococcus aureus [15] = experiment: Antibacterial activity against methicillin-resistant Staphylococcus aureus ATCC 43866 assessed as inhibition of biofilm formation at 25 ug/mL
# Staphylococcus aureus [16] = experiment: Antibacterial activity against Staphylococcus aureus ATCC 29213 assessed as inhibition of biofilm formation at 25 ug/mL
# Staphylococcus aureus [17] = experiment: Antibacterial activity against Staphylococcus aureus ATCC 29213
# Procedure, shortened: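 Broth microdilution: twofold serial dilutions of compound (range 50 to 0.001) in Mueller Hinton broth, each well inoculated with bacterial suspension from a 24 h culture containing ~10⁶ cfu/mL. Incubated 37 °C for 24 h.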
# [18] = test system: Staphylococcus epidermidis; experiment: Antibacterial activity against Staphylococcus epidermidis RP62A assessed as inhibition of biofilm formation
# Staphylococcus aureus [19] = experiment: Antibacterial activity against Staphylococcus aureus ATCC 25923 assessed as inhibition of biofilm formation at 3.1 ug/mL
# Staphylococcus aureus [20] = experiment: Antibacterial activity against Staphylococcus aureus ATCC 29213 assessed as inhibition of biofilm formation at 3.1 ug/mL
# Staphylococcus aureus [21] = experiment: Antibacterial activity against Staphylococcus aureus isolate 708 obtained from veterinary sample assessed as inhibition of biofilm formation at 3.1 ug/mL
Structure (SMILES),MIC (Staphylococcus aureus [1]),MIC (Staphylococcus aureus [2]),MIC (Staphylococcus aureus [3]),MIC (Staphylococcus aureus [4]),MIC (Staphylococcus aureus [5]),MIC (Staphylococcus aureus [6]),MIC (Staphylococcus aureus [8]),MIC (Staphylococcus aureus [9]),MIC (Staphylococcus aureus [10]),other results
CO[C@H]1/C=C/O[C@@]2(C)Oc3c(C)c(O)c4c(O)c(c(/C=N/N5CCN(C)CC5)c(O)c4c3C2=O)NC(=O)/C(C)=C\C=C\[C@H](C)[C@H](O)[C@@H](C)[C@@H](O)[C@@H](C)[C@H](OC(C)=O)[C@@H]1C [RIFAMPIN],1.25 µg/mL,0.6 µg/mL,0.015 µg/mL,0.07 µg/mL,0.015 µg/mL,0.015 µg/mL,0.3 µg/mL,0.015 µg/mL,0.07 µg/mL,MIC (Staphylococcus aureus [7]): 0.008 µg/mL
Cc1nn(C)c([N-]C(=O)c2ccc([N+](=O)[O-])cc2)c1[N+]#N,,,,,,,,,,inhibition at 25 µg/mL [11]: 69.7%; MIC (Staphylococcus aureus [12]): 2 µg/mL; MIC [13]: 1.5 µg/mL; MIC (Staphylococcus aureus [14]): 1.5 µg/mL; inhibition at 25 µg/mL (Staphylococcus aureus [15]): 69.7%; inhibition at 25 µg/mL (Staphylococcus aureus [16]): 69.7%; MIC (Staphylococcus aureus [17]): 1.5 µg/mL
Cc1nn(C)c([N-]C(=O)Nc2ccc(OCc3ccccc3)cc2[N+](=O)[O-])c1[N+]#N,> 50 µg/mL,> 50 µg/mL,> 50 µg/mL,> 50 µg/mL,> 50 µg/mL,> 50 µg/mL,> 50 µg/mL,> 50 µg/mL,> 50 µg/mL,
Cc1nn(C)c([N-]C(=O)Nc2ccc([N+](=O)[O-])cc2)c1[N+]#N,100 µg/mL,3.1 µg/mL,3.1 µg/mL,> 100 µg/mL,6.2 µg/mL,6.2 µg/mL,3.1 µg/mL,6.2 µg/mL,3.1 µg/mL,
COc1ccc(NC(=O)[N-]c2c([N+]#N)c(C)nn2C)c([N+](=O)[O-])c1,> 50 µg/mL,> 50 µg/mL,> 50 µg/mL,> 50 µg/mL,> 50 µg/mL,> 50 µg/mL,> 50 µg/mL,> 50 µg/mL,> 50 µg/mL,
Cc1nn(C)c([N-]C(=O)c2ccc(Cl)cc2Cl)c1[N+]#N,,,,,,,,,,MIC (Staphylococcus aureus [12]): 2 µg/mL; MIC [13]: 1.5 µg/mL; MIC (Staphylococcus aureus [14]): 1.5 µg/mL; MIC (Staphylococcus aureus [17]): 1.5 µg/mL; inhibition [18]: Active
Cc1nn(C)c([N-]C(=O)c2ccc(Cl)cc2)c1[N+]#N,,,,,,,,,,inhibition at 25 µg/mL [11]: 69.7%; MIC (Staphylococcus aureus [12]): 2 µg/mL; MIC [13]: 1.5 µg/mL; MIC (Staphylococcus aureus [14]): 1.5 µg/mL; inhibition at 25 µg/mL (Staphylococcus aureus [15]): 69.7%; inhibition at 25 µg/mL (Staphylococcus aureus [16]): 69.7%; MIC (Staphylococcus aureus [17]): 1.5 µg/mL
CCCCOc1ccc(NC(=O)[N-]c2c([N+]#N)c(C)nn2C)c([N+](=O)[O-])c1,> 50 µg/mL,> 50 µg/mL,> 50 µg/mL,> 50 µg/mL,> 50 µg/mL,> 50 µg/mL,> 50 µg/mL,> 50 µg/mL,> 50 µg/mL,

# Continued, in another order:
MIC (Staphylococcus aureus [1]),MIC (Staphylococcus aureus [2]),MIC (Staphylococcus aureus [3]),MIC (Staphylococcus aureus [4]),MIC (Staphylococcus aureus [5]),MIC (Staphylococcus aureus [6]),MIC (Staphylococcus aureus [8]),MIC (Staphylococcus aureus [9]),MIC (Staphylococcus aureus [10]),Structure (SMILES),other results
3.1 µg/mL,12.5 µg/mL,1.5 µg/mL,6.2 µg/mL,25 µg/mL,25 µg/mL,50 µg/mL,6.2 µg/mL,12.5 µg/mL,Cc1nn(C)c([N-]C(=O)Cc2ccc(Cl)cc2)c1[N+]#N,
6.2 µg/mL,25 µg/mL,6.2 µg/mL,12.5 µg/mL,12.5 µg/mL,12.5 µg/mL,50 µg/mL,12.5 µg/mL,25 µg/mL,Cc1nn(C)c([N-]C(=O)Nc2ccccc2)c1[N+]#N,
3.1 µg/mL,6.2 µg/mL,1.5 µg/mL,3.1 µg/mL,3.1 µg/mL,6.2 µg/mL,1.5 µg/mL,3.1 µg/mL,6.2 µg/mL,Cc1nn(C)c([N-]C(=O)Cc2ccccc2)c1[N+]#N,inhibition at 3.1 µg/mL (Staphylococcus aureus [19]): 45.7%; inhibition (Staphylococcus aureus [20]): inactive; inhibition (Staphylococcus aureus [21]): inactive
6.2 µg/mL,6.2 µg/mL,6.2 µg/mL,3.1 µg/mL,6.2 µg/mL,6.2 µg/mL,25 µg/mL,6.2 µg/mL,6.2 µg/mL,COc1ccc(CC(=O)[N-]c2c([N+]#N)c(C)nn2C)cc1,inhibition at 3.1 µg/mL (Staphylococcus aureus [19]): 38%; inhibition at 3.1 µg/mL (Staphylococcus aureus [20]): 45.7%; inhibition at 3.1 µg/mL (Staphylococcus aureus [21]): 25%
3.1 µg/mL,3.1 µg/mL,6.2 µg/mL,3.1 µg/mL,6.2 µg/mL,6.2 µg/mL,25 µg/mL,6.2 µg/mL,6.2 µg/mL,Cc1nn(C)c([N-]C(=O)Nc2ccc(Cl)c(Cl)c2)c1[N+]#N,
12.5 µg/mL,12.5 µg/mL,6.2 µg/mL,6.2 µg/mL,6.2 µg/mL,6.2 µg/mL,3.1 µg/mL,25 µg/mL,25 µg/mL,Cc1nn(C)c([N-]C(=O)Nc2ccc(Cl)cc2)c1[N+]#N,
